Like-named read-outs stand apart in the source and are kept apart here. Each block holds one compound with its values, some of them ahead of it.
Key:
[1] = molecular target: T1, α-Galactosidase A from green coffee beans (Coffea arabica, UniProt Q42656); test: GLA enzyme kinetics assay; type: biochemical
[2] = test system: GLA; conditions: cited from earlier work
[3] = test system: rice α-glucosidase (GAA); test: α-glucosidase; type: biochemical; conditions: enzyme 8 nM, substrate 160 μM
Method in brief: (§1)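 Enzyme (2 μl), then 23 nl test compound in DMSO, then 1 μl 4MU substrate; 30 min at 21 °C, NaOH/glycine stop (pH 11.6), fluorescence at ex 365/em 440 nm. Enzymes stored in 30% glycerol at -80°C. GC: clinical imiglucerase, 1.9 nM, 800 μM 4MU-β-Glc, citrate/phosphate pH 5.9. GAA: 8 nM, 160 μM 4MU-α-glc, same buffer titrated to pH 5.0.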

[4] = molecular target: T2, human recombinant glucocerebrosidase (GC) (Homo sapiens, UniProt P04062, R534H); test: glucocerebrosidase; type: biochemical
T2 sequence (P04062 40-536 R534H): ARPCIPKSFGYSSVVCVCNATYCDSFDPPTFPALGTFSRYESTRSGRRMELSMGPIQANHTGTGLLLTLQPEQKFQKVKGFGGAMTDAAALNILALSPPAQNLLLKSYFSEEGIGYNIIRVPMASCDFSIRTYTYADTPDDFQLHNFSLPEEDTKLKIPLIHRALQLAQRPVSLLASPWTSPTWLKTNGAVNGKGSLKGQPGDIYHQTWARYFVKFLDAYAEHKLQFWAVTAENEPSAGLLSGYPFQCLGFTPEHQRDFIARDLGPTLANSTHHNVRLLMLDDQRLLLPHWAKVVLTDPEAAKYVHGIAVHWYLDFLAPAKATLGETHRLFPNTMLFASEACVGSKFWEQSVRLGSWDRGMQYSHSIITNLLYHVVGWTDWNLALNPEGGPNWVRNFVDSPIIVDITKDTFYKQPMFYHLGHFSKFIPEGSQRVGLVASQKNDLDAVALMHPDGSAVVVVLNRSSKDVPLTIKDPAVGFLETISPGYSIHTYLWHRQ
Method in brief: as §1

[5] = molecular target: T3, GLA in human spleen homogenate (Homo sapiens, UniProt P06280); test: qHTS with GLA in human spleen homogenate; type: biochemical; conditions: human spleen homogenate screen
T3 sequence (P06280 32-429): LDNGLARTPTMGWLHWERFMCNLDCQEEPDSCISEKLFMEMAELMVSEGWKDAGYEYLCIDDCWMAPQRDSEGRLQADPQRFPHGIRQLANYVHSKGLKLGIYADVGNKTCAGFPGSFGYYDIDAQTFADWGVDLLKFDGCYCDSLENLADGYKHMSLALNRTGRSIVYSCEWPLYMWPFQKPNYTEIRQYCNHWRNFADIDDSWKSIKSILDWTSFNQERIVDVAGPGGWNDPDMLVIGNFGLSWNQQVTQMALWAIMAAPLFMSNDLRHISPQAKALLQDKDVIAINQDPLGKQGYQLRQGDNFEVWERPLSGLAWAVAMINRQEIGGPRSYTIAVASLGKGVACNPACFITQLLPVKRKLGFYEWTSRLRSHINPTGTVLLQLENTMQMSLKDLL

[6] = molecular target: T1, α-Galactosidase A from green coffee beans; test: GLA enzyme assay with 4MU-α-Gala, purified enzyme from green coffee beans; type: biochemical; conditions: for selectivity for GLA over GC (words): GLA vs GC; for inhibitory activity against GLA in qHTS and confirmation: bioactive 6,160 compound set; for IC50: read-out: IC50 for GLA, coffee bean GLA 1 nM, 40 μM 4MU-α-Gala, pH 5.9
[7] = molecular target: T4, human recombinant GLA (Homo sapiens, UniProt P06280); test: qHTS with human recombinant GLA; type: biochemical; conditions: human recombinant GLA screen
T4 sequence (P06280 32-429): T3 sequence (P06280 32-429)

[8] = read-out: IC50 for GC, enzyme 1.9 nM, substrate 800 μM

T1 sequence (Q42656 16-378): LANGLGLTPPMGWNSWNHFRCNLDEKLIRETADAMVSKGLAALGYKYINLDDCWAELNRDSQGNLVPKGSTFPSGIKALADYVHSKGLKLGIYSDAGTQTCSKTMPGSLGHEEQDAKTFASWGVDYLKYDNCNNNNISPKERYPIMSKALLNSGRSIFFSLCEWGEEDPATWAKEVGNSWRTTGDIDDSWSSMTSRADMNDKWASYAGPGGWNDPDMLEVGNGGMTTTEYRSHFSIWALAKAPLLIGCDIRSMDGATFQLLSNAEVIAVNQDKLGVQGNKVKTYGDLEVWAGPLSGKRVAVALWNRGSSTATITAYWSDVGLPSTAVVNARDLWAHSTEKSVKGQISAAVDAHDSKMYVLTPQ

Compound: OC[C@H]1NC[C@H](O)[C@@H](O)[C@H]1O [DGJ, 1-deoxygalactonojirimycin]
IC50 ([2]; read-out: reported IC50 value): 0.003 µM

Compound: O=C([O-])c1ccccc1-c1c2cc(Br)c(=O)cc-2oc2[c]([Hg+])c([O-])c(Br)cc12.[Na+].[Na+].[OH-] [merbromin]
inhibition of GAA [3]: slightly inhibited GAA | IC50 [4, 8]: 0.63 µM | selectivity for GLA over GC (words) [6]: not selective for GLA | selectivity for GLA over GC (words) ([6]; listed as Merbromin): more potent against GC than GLA | inhibitory activity against GLA in qHTS and confirmation [6]: relatively high inhibitory activity | IC50 [6]: 1.38 µM

Compound: CC(=O)[O][Hg][c]1ccccc1 [phenylmercuric acetate]
inhibition of GAA [3]: did not inhibit GAA | IC50 [4, 8]: 0.082 µM | selectivity for GLA over GC (words) [6]: not selective for GLA | selectivity for GLA over GC (words) ([6]; listed as Phenylmercuric acetate): significantly more potent against GC than GLA | inhibitory activity against GLA in qHTS and confirmation [6]: relatively high inhibitory activity | IC50 [6]: 7.42 µM

Compound: C[C@H](CCC(=O)NCCS(=O)(=O)O)[C@H]1CC[C@H]2[C@@H]3[C@H](O)C[C@@H]4C[C@H](O)CC[C@]4(C)[C@H]3C[C@H](O)[C@]12C [sodium taurocholate]
effect on GLA activity ([6]; titration 0.15 to 40 mM): decreased the GLA activity

The next lines start with results.

Km ([1]; pH 4.5): 102 µM | Vmax ([1]; pH 4.5): 2.76 pmol/min | Km ([1]; pH 5.9, 1 nM enzyme): 144 µM | Vmax ([1]; pH 5.9, 1 nM enzyme): 5.74 pmol/min
Compound: Cc1cc(=O)oc2cc(O[C@H]3O[C@H](CO)[C@H](O)[C@H](O)[C@H]3O)ccc12 [4MU-α-Gala, 4-methylumbelliferyl-α-D-galactopyranoside]
Km ([2]; same substrate, pH 6.5): 239 µM

Ki [1]: 5.5 µM | type of inhibition ([1]; Lineweaver-burk plot): mixed type of inhibition | inhibition of GAA [3]: did not inhibit GAA | IC50 [4]: 122 µM | activity with the human enzyme [5]: not active | selectivity for GLA over GC (words) [6]: showed selectivity for GLA over GC | inhibitory activity against GLA in qHTS and confirmation [6]: relatively high inhibitory activity | activity with the human enzyme [7]: not active
Compound: Cc1c(OCC(F)(F)F)ccnc1C[S+]([O-])c1nc2ccccc2[nH]1 (stereo not drawn) [lansoprazole]

From publication PMC3040456 (Current Chemical Genomics, 2010)
